Experimental data: ChEMBL document CHEMBL1129414, “Synthesis and cytotoxic and antitumor activity of esters in the 1,2-dihydroxy-1,2-dihydroacronycine series” (J Med Chem, 1996)

Assays:
[1] = test system: L1210; assay: Compound was tested in vitro for cytotoxicity on L1210 leukemic cells by using MTT assay.; assay type: functional, cell-based; conditions: Mus musculus
Procedure, shortened: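 L1210 cells were grown in RPMI 1640 with 10% fetal calf serum, 2 mM L-glutamine and 10 mM HEPES (pH 7.4). Cells were exposed for 48 h to nine serial drug dilutions in triplicate, and viability was read by MTT. IC50 is the concentration halving optical density versus untreated controls, given as mean ± SEM of at least 3 independent experiments.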

[2] = test system: MC-38; assay: Compound was tested for antitumor activity against colon 38 adenocarcinoma cells at the dose of 200 mg/kg ip.; assay type: functional, Mus musculus
[3] = test system: P388; assay: Compound was tested for antitumor activity against P388 leukemia cells at the dose of 200 mg/kg ip.; assay type: functional, Mus musculus
[4] = test system: MC-38; assay: Compound was tested for antitumor activity against colon 38 adenocarcinoma cells at the dose of 12.5 mg/kg ip.; assay type: functional, Mus musculus
[5] = test system: P388; assay: Compound was tested for antitumor activity against P388 leukemia cells at the dose of 50 mg/kg ip.; assay type: functional, Mus musculus
[6] = test system: P388; assay: Compound was tested for antitumor activity against P388 leukemia cells at the dose of 25 mg/kg ip.; assay type: functional, Mus musculus
[7] = test system: P388; assay: Compound was tested for antitumor activity against P388 leukemia cells at the dose of 25 mg/kg iv.; assay type: functional, Mus musculus
[8] = test system: MC-38; assay: Compound was tested for antitumor activity against colon 38 adenocarcinoma cells at the dose of 6.25 mg/kg ip.; assay type: functional, Mus musculus
[9] = test system: P388; assay: Compound was tested for antitumor activity against P388 leukemia cells at the dose of 12.5 mg/kg ip.; assay type: functional, Mus musculus
[10] = test system: P388; assay: Compound was tested for antitumor activity against P388 leukemia cells at the dose of 12.5 mg/kg ip.; conditions: Mus musculus

Compound	IC50 [1]	other results
COc1cc2c(c3c1c(=O)c1ccccc1n3C)C=CC(C)(C)O2 [ACRONINE]	24.1 µM	Activity [2]: 4%; Activity [3]: 125%
Cn1c2ccccc2c(=O)c2ccc3c(c21)[C@H]1OC(=O)O[C@H]1C(C)(C)O3	> 50 µM	
Cn1c2ccccc2c(=O)c2ccc3c(c21)C=CC(C)(C)O3	29.7 µM	
CC(=O)O[C@@H]1c2c(ccc3c(=O)c4ccccc4n(C)c23)OC(C)(C)[C@@H]1OC(C)=O	> 50 µM	
COc1cc2c(c3c1c(=O)c1ccccc1n3C)[C@@H](OC(C)=O)[C@@H](OC(=O)c1ccccc1)C(C)(C)O2	5 µM	Activity [4]: 13%; Activity [5]: 201%
COc1cc2c(c3c1c(=O)c1ccccc1n3C)[C@@H](OC(C)=O)[C@@H](OC(C)=O)C(C)(C)O2	5.8 µM	Activity [4]: 0%; Activity [6]: 289%; Activity [7]: 220%
COc1cc2c(c3c1c(=O)c1ccccc1n3C)[C@@H](O)[C@@H](OC(=O)c1ccccc1)C(C)(C)O2	7.1 µM	Activity [8]: 18%; Activity [9]: 258%
COc1cc2c(c3c1c(=O)c1ccccc1n3C)CCC(C)(C)O2 [DIHYDROACRONYCINE]	34.3 µM	
Cn1c2ccccc2c(=O)c2ccc3c(c21)[C@@H](O)[C@@H](O)C(C)(C)O3	> 50 µM	
COc1cc2c(c3c1c(=O)c1ccccc1n3C)[C@H]1OC(=O)O[C@H]1C(C)(C)O2	0.32 µM	Activity [8]: 68%; Activity [10]: 202%
COc1cc2c(c3c1c(=O)c1ccccc1n3C)[C@@H](O)[C@@H](OC(C)=O)C(C)(C)O2	8.9 µM	
COc1cc2c(c3c1c(=O)c1ccccc1n3C)[C@@H](O)[C@@H](O)C(C)(C)O2	80.6 µM	
